# Laboratory results as given in ChEMBL document CHEMBL1122960, “Acyclic analogues of 2'-deoxynucleosides related to 9-[(1,3-dihydroxy-2-propoxy)methyl]guanine as potential antiviral agents” (1985).
# pIC50: −log10 of the molar value.
# Experiments:
# Assay type in all cases: functional
# Vero = assay: Antiviral activity was determined in plaque reduction assay in vero cells against HSV-1 F strain; conditions: Chlorocebus sabaeus, read-out: ID50 (the source's name)
# Method in brief: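 Vero cells were infected with HSV-1 (F strain) and then treated with the nucleoside analogue. ID50 is the dose giving a 50% reduction in plaque number relative to untreated controls.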
# Mus musculus [1] = assay: Effect of oral treatment on HSV-2 encephalitis infection in mice and mean survival time was reported at a dose 10 mg/kg
# Method in brief: (§1)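 Female Swiss-Webster mice, about 20 g, were infected intraperitoneally with 5 × 10⁴ PFU HSV-2 (strain G), roughly ten LD50. Drug was given orally once daily for 4 days, beginning 24 h after infection, with a placebo group included. Read-outs were survivors/total and mean survival time in days.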
# Mus musculus [2] = assay: Effect of oral treatment on HSV-2 encephalitis infection in mice and mean survival time was reported at a dose 20 mg/kg; method in brief: as §1
# Mus musculus [3] = assay: Effect of oral treatment on HSV-2 encephalitis infection in mice and mean survival time was reported at a dose 5 mg/kg; method in brief: as §1
# Mus musculus [4] = assay: Effect of oral treatment on HSV-2 encephalitis infection in mice and survivors/total was reported at a dose 10 mg/kg; 5/20; method in brief: as §1
# Mus musculus [5] = assay: Effect of oral treatment on HSV-2 encephalitis infection in mice and survivors/total was reported at a dose 20 mg/kg; 8/20; method in brief: as §1
# Mus musculus [6] = assay: Effect of oral treatment on HSV-2 encephalitis infection in mice and survivors/total was reported at a dose 5 mg/kg; 8/20; method in brief: as §1
# Mus musculus [7] = assay: Effect of oral treatment on HSV-2 encephalitis infection in mice and mean survival time was reported at a dose 40 mg/kg; method in brief: as §1
# Mus musculus [8] = assay: Effect of oral treatment on HSV-2 encephalitis infection in mice and survivors/total was reported at a dose 10 mg/kg; 4/20; method in brief: as §1
# Mus musculus [9] = assay: Effect of oral treatment on HSV-2 encephalitis infection in mice and survivors/total was reported at a dose 20 mg/kg; 5/20; method in brief: as §1
# Mus musculus [10] = assay: Effect of oral treatment on HSV-2 encephalitis infection in mice and survivors/total was reported at a dose 40 mg/kg; 7/20; method in brief: as §1
structure (smiles),measurement,setting,value
O=c1ccn(COC(CO)CO)c(=O)[nH]1,pIC50,Vero,< 4.00
Nc1nc(=O)n(COC(CO)CO)cc1F,pIC50,Vero,< 4.00
Nc1ncc2ncn(COC(CO)CO)c2n1,pIC50,Vero,4.80
Nc1nc(S)c2ncn(COC(CO)CO)c2n1,pIC50,Vero,5.05
Nc1ccn(COC(CO)CO)c(=O)n1,pIC50,Vero,< 4.00
Nc1nc2c(ncn2COCCO)c(=O)[nH]1 [ACYCLOVIR],pIC50,Vero,6.30
Nc1ncnc2c1ncn2COC(CO)CO,pIC50,Vero,< 4.00
O=c1[nH]c(=O)n(COC(CO)CO)cc1Br,pIC50,Vero,< 4.00
Nc1nc(=O)ccn1COC(CO)CO,pIC50,Vero,< 4.00
Cc1cn(COC(CO)CO)c(=O)[nH]c1=O,pIC50,Vero,< 4.00
Nc1nc2c(ncn2COC(CO)CO)c(=O)[nH]1 [GANCICLOVIR],Survival time,Mus musculus [1],10.9 days
same,Survival time,Mus musculus [2],13.8 days
same,Survival time,Mus musculus [3],9.9 days
same,Survival,Mus musculus [4],5
same,Survival,Mus musculus [5],8
same,Survival,Mus musculus [6],8
same,pIC50,Vero,6.70
O=c1[nH]c(=O)n(COC(CO)CO)cc1F,pIC50,Vero,< 4.00
Nc1nc(N)c2ncn(COC(CO)CO)c2n1,Survival time,Mus musculus [1],10.8 days
same,Survival time,Mus musculus [2],10.9 days
same,Survival time,Mus musculus [7],11.5 days
same,Survival,Mus musculus [8],4
same,Survival,Mus musculus [9],5
same,Survival,Mus musculus [10],7
same,pIC50,Vero,5.48
